In ChEMBL document CHEMBL2062481 (J Med Chem, 2012):

What was measured:
[1] = 1-octanol-phosphate buffer distribution coefficient, log D of the compound at 1 uM after 2 hrs by shake flask method at pH 7.4; assay type: physicochemical
Summary of the method: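 Phosphate buffer (0.1 M, pH 7.4) and 1-octanol were mutually pre-saturated. Analyte at 1 μM in buffer was overlaid with octanol at two volume ratios chosen by lipophilicity class, three wells per ratio. Plates were shaken 2 h at 25 °C and centrifuged, and the aqueous phase was quantified by LC-MS. Results were accepted if the two ratio means agreed within 0.1 unit.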

[2] = AUC (0 to 24 hrs) in C3H/HeN mouse urine at 25 mg/kg, iv administered as single dose; assay type: ADME, organism-based; set-up: time < 24 hr, dose 25 mg/kg, route intravenous
Summary of the method: (§1)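 Female C3H/HeN mice (19–25 g) received a single tail-vein iv dose in 100 μL PBS. Blood and urine (10 μL) were sampled at 6 and 30 min and at 1, 2, 4, 6 and 8 h. Samples were methanol-precipitated, centrifuged and quantified by LC-MS. n = 4.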

[3] = AUC (0 to 24 hrs) in C3H/HeN mouse plasma at 25 mg/kg, iv administered as single dose; assay type: ADME, organism-based; set-up: time < 24 hr, dose 25 mg/kg, route intravenous; summary of the method: as §1
[4] = AUC (0 to 24 hrs) in C3H/HeN mouse plasma at 5 mg/kg, iv administered as single dose; assay type: ADME, organism-based; set-up: time < 24 hr, dose 5 mg/kg, route intravenous; summary of the method: as §1
[5] = AUC (0 to 24 hrs) in C3H/HeN mouse plasma at 1 mg/kg, iv administered as single dose; assay type: ADME, organism-based; set-up: time < 24 hr, dose 1 mg/kg, route intravenous; summary of the method: as §1
[6] = AUC (0 to 24 hrs) in C3H/HeN mouse urine at 1 mg/kg, iv administered as single dose; assay type: ADME, organism-based; set-up: time < 24 hr, dose 1 mg/kg, route intravenous; summary of the method: as §1
[7] = AUC (0 to 24 hrs) in C3H/HeN mouse urine at 0.05 mg/kg, iv administered as single dose; assay type: ADME, organism-based; set-up: time < 24 hr, dose 0.05 mg/kg, route intravenous; summary of the method: as §1
[8] = AUC (0 to 24 hrs) in C3H/HeN mouse plasma at 0.05 mg/kg, iv administered as single dose; assay type: ADME, organism-based; set-up: time < 24 hr, dose 0.05 mg/kg, route intravenous; summary of the method: as §1

A logD at 2 h, 1 µM [1] of -0.8 was found for `O=C(O)c1ccc(-c2ccc(O[C@H]3O[C@H](CO)[C@@H](O)[C@H](O)[C@@H]3O)c(Cl)c2)cc1` in this work.

An AUC(0-t) at 24 h [2] of 19300 ng·h/mL, an AUC(0-t) at 24 h [3] of 8200 ng·h/mL and a logD at 2 h, 1 µM [1] of 1.8 were found for `OC[C@H]1O[C@H](Oc2ccc(-n3ccc4ccccc43)cc2Cl)[C@@H](O)[C@@H](O)[C@@H]1O` in this work.

An AUC(0-t) at 24 h [4] of 2300 ng·h/mL and a logD at 2 h, 1 µM [1] of 1.8 were found for `O=[N+]([O-])c1ccc2c(ccn2-c2ccc(O[C@H]3O[C@H](CO)[C@@H](O)[C@H](O)[C@@H]3O)c(Cl)c2)c1` in this work.

A logD at 2 h, 1 µM [1] of 3 was found for `COc1ccc2c(ccn2-c2ccc(O[C@H]3O[C@H](CO)[C@@H](O)[C@H](O)[C@@H]3O)c(Cl)c2)c1` in this work.

A logD at 2 h, 1 µM [1] of 2.7 was found for `OC[C@H]1O[C@H](Oc2ccc(-n3ccc4c(OCc5ccccc5)cccc43)cc2Cl)[C@@H](O)[C@@H](O)[C@@H]1O` in this work.

A logD at 2 h, 1 µM [1] of 2.4 was found for `OC[C@H]1O[C@H](Oc2ccc(-n3ccc4ccccc43)cc2F)[C@@H](O)[C@@H](O)[C@@H]1O` in this work.

A logD at 2 h, 1 µM [1] of 1.9 was found for `O=[N+]([O-])c1ccc2c(ccn2-c2ccc(O[C@H]3O[C@H](CO)[C@@H](O)[C@H](O)[C@@H]3O)c(F)c2)c1` in this work.

A logD at 2 h, 1 µM [1] of 2.8 was found for `COC(=O)c1ccc2c(ccn2-c2ccc(O[C@H]3O[C@H](CO)[C@@H](O)[C@H](O)[C@@H]3O)c(Cl)c2)c1` in this work.

A logD at 2 h, 1 µM [1] of 1.1 was found for `O=C(O)c1ccc2c(ccn2-c2ccc(O[C@H]3O[C@H](CO)[C@@H](O)[C@H](O)[C@@H]3O)c(Cl)c2)c1` in this work.

A logD at 2 h, 1 µM [1] of 1.8 was found for `CS(=O)(=O)Nc1ccc2c(ccn2-c2ccc(O[C@H]3O[C@H](CO)[C@@H](O)[C@H](O)[C@@H]3O)c(Cl)c2)c1` in this work.

A logD at 2 h, 1 µM [1] of 3.4 was found for `OC[C@H]1O[C@H](Oc2ccc(-n3ccc4cc(Cl)cnc43)cc2Cl)[C@@H](O)[C@@H](O)[C@@H]1O` in this work.

A logD at 2 h, 1 µM [1] of 1.6 was found for `N#Cc1cnc2c(ccn2-c2ccc(O[C@H]3O[C@H](CO)[C@@H](O)[C@H](O)[C@@H]3O)c(Cl)c2)c1` in this work.

An AUC(0-t) at 24 h [5] of 2200 ng·h/mL, an AUC(0-t) at 24 h [6] of 586000 ng·h/mL and a logD at 2 h, 1 µM [1] of 1.9 were found for `O=[N+]([O-])c1ccc2c(c1)CCN2c1ccc(O[C@H]2O[C@H](CO)[C@@H](O)[C@H](O)[C@@H]2O)cc1` in this work.

A logD at 2 h, 1 µM [1] of 2.3 was found for `OC[C@H]1O[C@H](Oc2ccc(N3CCc4ccccc43)cc2)[C@@H](O)[C@@H](O)[C@@H]1O` in this work.

A logD at 2 h, 1 µM [1] of 1.9, an AUC(0-t) at 24 h [7] of 33400 ng·h/mL and an AUC(0-t) at 24 h [8] of 3500 ng·h/mL were found for `O=[N+]([O-])c1ccc2c(c1)CCN2c1ccc(O[C@H]2O[C@H](CO)[C@@H](O)[C@H](O)[C@@H]2O)c(Cl)c1` in this work.

A logD at 2 h, 1 µM [1] of 2.8 was found for `OC[C@H]1O[C@H](Oc2ccc(N3CCc4ccccc43)cc2Cl)[C@@H](O)[C@@H](O)[C@@H]1O` in this work.

A logD at 2 h, 1 µM [1] of 3.2 was found for `OC[C@H]1O[C@H](Oc2ccc(-c3cnc4[nH]ccc4c3)cc2Cl)[C@@H](O)[C@@H](O)[C@@H]1O` in this work.

A logD at 2 h, 1 µM [1] of 1.3 was found for `Cn1cnc2cc(-c3ccc(O[C@H]4O[C@H](CO)[C@@H](O)[C@H](O)[C@@H]4O)c(Cl)c3)cnc21` in this work.
